Screening data from PubChem.
A selection: hits, their analogues and other compounds. The true share with any hit is near 3%.
UBC13 inh = blocks human UBC13 polyubiquitin chain formation | TR-FRET | inhibition, % at 20 µM | 330,000 tested, 0.47% active | AID 485273; in the data active = inhibition above about 45%, passing the limit was not always enough
Apaf-1 inh = human Apaf-1 inhibition; O14727; reconstituted apoptosome caspase-3 activity, DEVD-Rh110 fluorescence; inhibition, % at 20 µM; 330,000 tested, 0.71% active; active = inhibition of at least 40% at 20 µM;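 note: plate controls were DMSO wells for no effect and DEVD-CHO caspase inhibitor wells for full effect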
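Material: biochemical Apaf-1 apoptosome reconstitution. Medium: Hepes buffer, pH 7.5. Also added: cytochrome c activation, bis-DEVD rhodamine 110 substrate. Timing: 30 min compound preincubation, 50 min activation, room temperature. Measured by: rhodamine 110 fluorescence at Ex 480/Em 540 nm.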
Granule exo inh = lytic granule exocytosis inhibition. 360,000 tested, 0.66% active. TALL-104 LAMP-1 surface exposure, flow cytometry; cells stimulated with thapsigargin and PMA. AID 651702. inhibition, % at 10 µM;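 active = inhibition above about 55%, limit read from the data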
MPTP block = inhibitors of mitochondrial permeability transition pore. 360,000 tested, 1.4% active. inhibition, % at 10 µM. isolated mouse mitochondria, Ca2+ swelling absorbance, 30 min. AID 602449;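 active = inhibition of 50% or more, scaled per plate between neutral and stimulator controls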;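 note: 0% = DMSO wells given calcium and 100% = 1 mM EGTA wells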
MIN6 prolif = inducers of beta-cell replication in MIN6 cells. MIN6 cells proliferation, ATPlite luminescence, 48 h; cells starved in 0.2% serum; 100% = growth in 10% serum. proliferation, % at 10 µM. 330,000 tested, 0.29% active. AID 2380;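 active = compounds whose signal lies at least 3.5 SD above the mean of all wells on their plate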;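 note: 0% = DMSO-treated cells in low-serum medium and 100% = 10% serum control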
iPSC survival up = hiPSC single-cell survival enhancement | ATPlite luminescence; 100% = ROCK inhibitor wells, 0% = DMSO | survival enhancement, % at 20 µM | 360,000 tested, 0.044% active | AID 602274; in the data active = survival enhancement above about 18%;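 note: cells exposed to compounds for 16 hours before the ATP read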
MPTP counter = mitochondrial membrane potential, counter-screen; shares compounds with MPTP block; 5,000 tested, 78% active; inhibition, % at 10 µM; AID 624504; isolated mitochondria, Rhodamine 123 fluorescence; in the data active = inhibition above about 22%;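 note: 0% = DMSO vehicle and 100% = positive control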
MPTP abs DR = MPTP inhibition, dose response swelling confirmation; IC50, µM; AID 651561; 780 tested, 58% active; shares compounds with MPTP block; isolated mitochondria swelling, absorbance; in the data active = IC50 below about 20 µM
MPTP cs DR = active in counter-screen for permeability transition pore inhibitors | AID 651564 | 780 tested, 49% active | IC50, µM | shares compounds with MPTP block | isolated mitochondria counterscreen, fluorescence read-out; in the data active = IC50 below about 80 µM
An asterisk follows results filed as active; . = no result shown.

SMILES	UBC13 inh	Apaf-1 inh	Granule exo inh	MPTP block	MIN6 prolif	iPSC survival up	MPTP counter	others
O=C(COC(=O)CSc1ccc([N+](=O)[O-])cc1)NCCCc1ccccc1	-6	18	-10	-2	-2	0	.
CCOC(=O)C1=C(COC(=O)CSc2ccc(C)cc2)NC(=O)NC1C (stereo not drawn)	5	2	0	0	-2	0	.
COc1ccccc1CNc1nc(NCc2cccs2)nc2ccsc12	.	.	3	78*	.	2	93*
COc1ccccc1CNc1nc(NCC2CC2)nc2ccsc12	.	.	3	80*	.	-3	92*
Cc1cc(C)c(CN2CCN(C(=O)Cn3cnc4c(NCc5ccccc5)ncnc43)CC2)c(C)c1	.	31	9	80*	.	0	84*
Cc1ccc(NC2CCCN(C(=O)C3CCCCC3)C2)cc1C (stereo not drawn)	-5	23	-1	0	2	0	.
CCOC(=O)C1(Cc2cccc(OC)c2)CCN(Cc2cc(OC)ccc2OC)CC1	6	10	2	8	-3	-1	.
CS(=O)(=O)c1ccc2nc(NC(=O)Nc3cccc(Cl)c3)sc2c1	8	2	36	89*	-4	-1	59*
Cc1ccc2c(c1)C1CC(C)(O2)N(c2cccc(C(=O)NC3CCN(Cc4ccccc4)CC3)c2)C(=O)N1 (stereo not drawn)	-3	-9	2	-2	-3	-1	.
O=C(CCc1ccc(S(=O)(=O)NCCc2ccccc2)cc1)N1CCN(Cc2ccc3c(c2)OCO3)CC1	-4	23	0	54*	-1	3	24*
Cc1cnc(CNC(=O)c2ccc3sc([C@H]4C[C@H](O)[C@@H](CO)O4)nc3c2)cn1	.	.	5	0	.	-1	.
Cc1ccc(OCC(=O)OCC(=O)NC2CCCCCC2)cc1C	.	.	4	1	.	-1	.
COc1ccc(CNc2cccc3[nH]c(C(F)(F)F)nc23)cc1OC	-8	20	8	3	-3	1	.
COc1ccc(NC(=O)CCCn2c(=S)[nH]c3ccccc3c2=O)cc1	-3	8	-2	-2	-2	0	.
O=C(Nc1ccc(C(F)(F)F)cc1)c1ccc2nc[nH]c2c1	-8	4	-1	80*	-2	0	93*
Cc1cc(Cl)ccc1NC(=S)NCc1ccccc1Cl	-9	11	3	93*	0	-3	84*
C=CCNCCCCOc1ccc(Br)cc1C	4	-2	-4	71*	0	0	-4	MPTP abs DR=8.3*;MPTP cs DR=>80
CCCNC(=S)N1CCN(c2nc(-c3ccc(C)cc3)cs2)CC1	2	6	6	99*	-4	0	81*
CC(=O)N1c2ccccc2S(=O)(=O)c2ccccc21	-10	2	0	-2	-3	-1	.
S=C(Nc1ccc(Oc2ccccc2)cc1)NC1CCCCC1	3	25	2	80*	0	-5	95*
Cc1cc2nc(-c3ccc(SCc4ccc(C#N)cc4)nc3)[nH]c2cc1C	-12	4	11	67*	-5	3	66*
O=C1NC(=S)S/C1=C\c1ccc(SCc2ccccc2)o1	.	.	12	78*	.	-1	62*
CCn1nc(NC(=O)c2cccnc2)c2cc3ccccc3nc21	-10	-4	-1	1	4	0	.
COc1ccc(-c2ccc(CN3C(C(C)C)C(=O)N(Cc4cn(CC5CCCCC5)nn4)CCS3(=O)=O)cc2)cc1OC (stereo not drawn)	.	.	-2	-1	.	0	.
O=[N+]([O-])c1ccc(NN=Cc2cccc3ccccc23)cc1	.	.	13	89*	.	4	71*
